High-throughput results from PubChem BioAssay.
This is a sample that favours compounds with a hit; in the whole collection about 3.9% have one here.
CHOP inhibitor: CHOP inhibition in unfolded protein response; CHO-K1 CHOP-promoter luciferase, tunicamycin-induced, 15-18 h; inhibition, % at 10 µM; actives 3.8% (n = 220,000); AID 2732;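 active means compounds that reduced the stress-induced luciferase reporter signal by more than about 70% of percent inhibition, limit read from the data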;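 further: 0% = tunicamycin plus vehicle and 100% = wells without tunicamycin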
Jurkat NFkB inh: lowers PMA/ionomycin-induced NF-kB signal in Jurkat cells. PMA/ionomycin-induced NF-kB luciferase reporter, luminescence. inhibition, % at 4 µM. actives 0.53% (n = 330,000). AID 435003; in the data active means inhibition above about 50%
CHOP UPR activ: activators of apoptotic arm of unfolded protein response (CHOP); actives 0.34% (n = 330,000); CHO-CHOP luciferase reporter, UPR activation, luminescence; percent of tunicamycin response over DMSO baseline; activation, % at 10 µM;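 active means at 10 µM dose, activation of 40% or more, normalized to positive control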;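 further: 100% = tunicamycin at 10 µg/mL and 0% = DMSO alone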
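measured by = luciferase luminescence | assay system = CHO-CHOP cells, stable luciferase reporter of PERK-eIF2a-CHOP signalling | amount = 500 reporter cells seeded per well | timing = 6 h compound exposure at 37 °C after overnight seeding | controls = positive tunicamycin 10 µg/mL, negative DMSO alone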
Gli-Sufu block: Gli-Sufu pathway antagonism. Sufu-KO-LIGHT fibroblasts, Gli luciferase reporter luminescence. inhibition, % at 5 µM. actives 0.74% (n = 340,000);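 active means inhibition above about 55%, limit read from the data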;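 further: 0% = DMSO-treated cells and 100% = wells with medium but no cells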
XBP1 UPR activ: adaptive UPR (XBP1) activation | CHO-XBP1 luciferase reporter, IRE1-XBP1 UPR activation, luminescence; percent of tunicamycin response, DMSO as zero | activation, % at 20 µM | actives 0.33% (n = 330,000);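 active means versus positive control, 20 µM dose yields 30% or more activation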;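 further: 100% = tunicamycin at 10 µg/mL and 0% = DMSO only wells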
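Assay system: IRE1-XBP1 luciferase reporter CHO line. Input: 1000 cells/well. Buffer or medium: F12 with 10% serum. Doses: 20 µM, 1% DMSO. Times: overnight seeding at 37 °C, 6 h compound treatment at 37 °C. Technique: Steady-Glo luciferase glow luminescence, 10 min after reagent addition.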
697 NFkB inh: inhibitors of the PMA/ionomycin-induced NF-kB reporter in 697 B cells | 697 B-cell NF-kB luciferase reporter, 16 h | actives 0.33% (n = 330,000) | inhibition, % at 4 µM | AID 435022; in the data active means inhibition above about 35%
Active calls of the source: *.

O=S(=O)(c1ccc(Cl)cc1)N1c2ccccc2Oc2nc3ccccc3nc21 was read as CHOP inhibitor 9, Jurkat NFkB inh 26, CHOP UPR activ -1, Gli-Sufu block -20, XBP1 UPR activ 6 and 697 NFkB inh 2.
For CC(=O)Nc1cc(NC(C)=O)cc(C(=O)NCC2(N3CCOCC3)CCCCC2)c1 the results were Jurkat NFkB inh -12, CHOP UPR activ 0, Gli-Sufu block -2, XBP1 UPR activ 3 and 697 NFkB inh 14.
`COc1cccc(-c2nc3ccccc3s2)c1` gave CHOP inhibitor 73*, Jurkat NFkB inh -142, CHOP UPR activ 2, Gli-Sufu block -81, XBP1 UPR activ -4 and 697 NFkB inh -163.
O=C(c1ccc(N2CCN(C(=O)c3ccc(F)cc3F)CC2)cc1)c1cccc(F)c1 was read as Jurkat NFkB inh -7, CHOP UPR activ 0, Gli-Sufu block 23, XBP1 UPR activ -5 and 697 NFkB inh 9.
Screening CCC(=O)N1CCN(c2cc(N3CCCC3)c(F)cc2[N+](=O)[O-])CC1 returned Jurkat NFkB inh -2, CHOP UPR activ -1, Gli-Sufu block 8, XBP1 UPR activ -1 and 697 NFkB inh 12.
For CC(NS(=O)(=O)/C=C/c1ccccc1)C(=O)O (centres undefined) the results were CHOP inhibitor 86*, Jurkat NFkB inh 15, CHOP UPR activ 2, Gli-Sufu block -6, XBP1 UPR activ 0 and 697 NFkB inh -1.
`Cc1cc2ccccc2n1CCNC(=O)Cc1cccc2ccccc12` gave CHOP inhibitor 71*, Jurkat NFkB inh -17, CHOP UPR activ -1, Gli-Sufu block 2, XBP1 UPR activ -6 and 697 NFkB inh -17.
Cc1ccc(C)c(NC(=O)Cc2coc3cc4c(cc23)CCC4)c1 was read as CHOP inhibitor 85*, Jurkat NFkB inh -7, CHOP UPR activ 0, Gli-Sufu block 1, XBP1 UPR activ -4 and 697 NFkB inh 22.
`COc1ccccc1C(=O)NC(CCSC)C(=O)NCc1ccncc1` (centres undefined) gave Jurkat NFkB inh 1, CHOP UPR activ -1, Gli-Sufu block 2, XBP1 UPR activ 0 and 697 NFkB inh 1.
CC1CCCC(NC(=S)NC(=O)c2ccccc2Br)C1C (centres undefined) was read as CHOP inhibitor 89*, Jurkat NFkB inh -26, CHOP UPR activ -1, Gli-Sufu block -2, XBP1 UPR activ -2 and 697 NFkB inh -33.
`O=C(CNC(=O)N1CC(=O)Nc2ccccc21)NCc1ccccc1Cl` gave Jurkat NFkB inh 11, CHOP UPR activ 0, Gli-Sufu block -14, XBP1 UPR activ -7 and 697 NFkB inh -6.
`COc1cccc(C(=O)/C=C/Nc2ccc(S(=O)(=O)Nc3ccc(C(C)=O)cc3)cc2)c1` gave CHOP inhibitor 19, Jurkat NFkB inh 4, CHOP UPR activ 2, Gli-Sufu block 7, XBP1 UPR activ -1 and 697 NFkB inh -3.
CC(/C=C1\SC(=Nc2cccnc2)NC1=O)=C\c1ccccc1 was read as CHOP inhibitor 27, Jurkat NFkB inh 7, CHOP UPR activ 1, Gli-Sufu block -3, XBP1 UPR activ 4 and 697 NFkB inh 13.
For CCOC(=O)C12CC1/C(=N/O)c1ccccc1O2 (centres undefined) the results were CHOP inhibitor -22.
For CN1C(=O)c2cccc(NCCCCCCN3C(=O)c4ccccc4C3=O)c2C1=O the results were CHOP inhibitor 71*, Jurkat NFkB inh 1, CHOP UPR activ 2, Gli-Sufu block 24, XBP1 UPR activ -2 and 697 NFkB inh -16.
CCOC(=O)C1(S(=O)(=O)c2ccc(Cl)cc2)CCN(Cc2ccc(C)cc2)CC1 was read as CHOP inhibitor 74*, Jurkat NFkB inh -2, CHOP UPR activ -1, Gli-Sufu block -3, XBP1 UPR activ 0 and 697 NFkB inh -13.
`Cc1cc(C)c(C(=O)Cn2cnc3cc([N+](=O)[O-])ccc3c2=O)cc1C` gave CHOP inhibitor 10, Jurkat NFkB inh -9, CHOP UPR activ -1, Gli-Sufu block 7, XBP1 UPR activ 1 and 697 NFkB inh 22.
`Cc1ccc(C(=O)Nc2ncccc2O)o1` gave Jurkat NFkB inh -4, CHOP UPR activ 2, Gli-Sufu block -17, XBP1 UPR activ 0 and 697 NFkB inh -25.
`OC(CCN1CCOCC1)(c1ccc(Cl)cc1)C1CCCCC1` (centres undefined) gave CHOP inhibitor 80*, Jurkat NFkB inh -3, CHOP UPR activ -1, Gli-Sufu block 1, XBP1 UPR activ -1 and 697 NFkB inh -4.
For CC(=O)CC(=O)NC1CCc2ccccc21 (centres undefined) the results were Gli-Sufu block -5.
For CCCCn1c(=N)n(CC(=O)c2ccc([N+](=O)[O-])cc2)c2ccccc21 the results were CHOP inhibitor 33, Jurkat NFkB inh -19, CHOP UPR activ 0, XBP1 UPR activ 3 and 697 NFkB inh 21.
Screening Cc1ccc(S(=O)(=O)Nc2cc(=O)[nH]c(SCc3ccc(Cl)cc3)n2)cc1 returned CHOP inhibitor 86* and Gli-Sufu block -2.
`CCOC(=O)NC(NCCc1ccccc1)(C(F)(F)F)C(F)(F)F` gave CHOP inhibitor 70*, Jurkat NFkB inh -1, CHOP UPR activ 1, Gli-Sufu block -8, XBP1 UPR activ -4 and 697 NFkB inh 11.
For CC(C)n1c(SCCCc2ccccc2)nc2c1c(=O)[nH]c(=O)n2C the results were CHOP inhibitor 97* and Gli-Sufu block 7.
For COc1cccc(N2CCN(C3CC(=O)N(c4ccc(C)c(Cl)c4)C3=O)CC2)c1 (centres undefined) the results were CHOP inhibitor 55, Jurkat NFkB inh 6, CHOP UPR activ -2, Gli-Sufu block -26, XBP1 UPR activ -2 and 697 NFkB inh 1.
For Cc1ccc(S(=O)(=O)N(CC(=O)Nc2cccc([N+](=O)[O-])c2)C2CCCCC2)cc1 the results were CHOP inhibitor 23, Jurkat NFkB inh -5, CHOP UPR activ 0, Gli-Sufu block 4, XBP1 UPR activ -5 and 697 NFkB inh -4.
For CC(C)C[C@H](N)CSSC[C@@H](N)CC(C)C the results were CHOP inhibitor 5.
Screening N=C1S/C(=C\c2ccc(-c3cccc(Cl)c3)o2)C(=O)N1c1nccs1 returned CHOP inhibitor 59 and Gli-Sufu block 88*.
Screening O=C(CS(=O)(=O)Cc1ccccc1)N1CCN(c2ccccc2F)CC1 returned Jurkat NFkB inh -2, CHOP UPR activ 2, Gli-Sufu block -2, XBP1 UPR activ -3 and 697 NFkB inh -2.
